The values that follow come from ChEMBL document CHEMBL5335784, “Discovery of a novel 1,3,4-oxadiazol-2-one-based NLRP3 inhibitor as a pharmacological agent to mitigate cardiac and metabolic complications in an experimental model of diet-induced metaflammation” (Eur J Med Chem, 2023).

The source made the active and inactive calls. The rule behind the calls is not given here.

A short description of series [1]: Drug metabolism in human THP-1 cells assessed as half time for compound hydrolysis to 2-(5-(2-Chlorobenzyl)-2-oxo-1,3,4-oxadiazol-3(2H)-yl)acetic acid at 100 uM by RP-HPLC analysis. Format: ADME, cell-based. The procedure, abridged: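 PMA-differentiated THP-1 cells lysed in RIPA buffer. Compound added to lysate at 100 μM final (from 10 mM DMSO stock) at 37 °C. Aliquots at intervals deproteinized with CH3CN/0.1% TFA and quantified by RP-HPLC against standards. Pseudo-first-order t1/2 from exponential decay fit; three experiments.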

Series [2] concerns Rattus norvegicus. Briefly: Inhibition of ischemia/reperfusion-induced NLRP3 inflammasome activation in ischemia/reperfusion-induced myocardial injury and high fat diet fed obese Wistar rat model assessed as decrease in NLRP3 protein expression at 20 mg/kg/day, ip administered for 4 weeks followed by excised heart exposed to global ischemia for 30 mins and reperfusion for 120 mins by immunoblot analysis. Type of series: functional, organism-based. The procedure, abridged: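 Left ventricles from Langendorff hearts (30 min global ischemia/120 min reperfusion) of HFD or SD rats dosed 20 mg/kg/day i.p. for the final 28 days. Tissue homogenized in RIPA buffer with protease/phosphatase inhibitors. 50 μg protein run on 8% SDS-PAGE and immunoblotted for NLRP3 (1:500), normalized to β-actin by densitometry; n=4 per group.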
(Immunoblotting shows a protein as a band on a membrane.)

The test system of series [3] is Rattus norvegicus. The series can be described thus: Inhibition of ischemia/reperfusion-induced oxidative stress in ischemia/reperfusion-induced myocardial injury and high fat diet fed obese Wistar rat model assessed as increase in cardiac SOD activity at 20 mg/kg/day, ip administered for 4 weeks followed by excised heart exposed to global ischemia for 30 mins and reperfusion for 120 mins. Format: functional, organism-based. The procedure, abridged:
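Same rat diet, dosing and ischemia/reperfusion protocol. LV homogenized in 50 mM Tris-HCl pH 8.2 with 1 mM DTPA and centrifuged at 20,000 x g for 20 min. Supernatant mixed with 0.2 mM pyrogallol, autoxidation followed at 420 nm for 3 min. Activity given as % pyrogallol autoxidation relative to sham; 1 U inhibits the rate by 50%.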

Series [4] deals with Rattus norvegicus. Briefly: Antiinflammatory activity against high fat diet fed-induced metaflammation Wistar rat model assessed as reduction in serum IL-1 beta level at 20 mg/kg/day, ip administered for 4 weeks by ELISA. Type of series: functional, organism-based. In a few lines: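 Male Wistar rats on HFD or SD for 12 weeks received 20 mg/kg/day i.p. (saline, 2% DMSO, 5% Cremophor-EL) or vehicle for the last 28 days. Circulating IL-1β, TNF-α, BNP and Gal-3 quantified by ELISA in blood collected after sacrifice. n=6–7 per group.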
For orientation: An ELISA detects its analyte on a solid surface through an enzyme-linked reagent.

Series [5] relates to Rattus norvegicus. Briefly: Cardioprotective activity against high fat diet fed-induced metaflammation Wistar rat model assessed as reduction in myocardial damage by measuring reduction in plasma LDH level at 20 mg/kg/day, ip administered for 4 weeks. Format: functional, organism-based.

Consider `CCOC(=O)Cn1nc(Cc2ccccc2Cl)oc1=O`, for which the half-life – broadly, the time in which the quantity being followed falls by half – at 100 µM in series [1] is 1.08 h. The inhibition entry in the series on Rattus norvegicus [2] and in the series with Rattus norvegicus [3] was “Active” each time. Also, the outcome in the series with Rattus norvegicus [4] and with Rattus norvegicus [5] was Active.
